Screens as filed in PubChem.
DENV2 CPE = inhibitors of DENV2 cytopathic effect, primary screen, cell-based, plate reader, single concentration; AID 651640, 2012; DENV2-infected cells, cytopathic effect rescue; CPE inhibition, % at 9.99 µM; hit rate 1.7% among 350,000; in the data active means CPE inhibition above about 20%, passing the limit was not always enough; inconclusive means no clear call, values can overlap the other calls; tested in BHK-21 cells;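 further: 0% = median of neutral control wells and 100% = median of positive control wells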
S100A4 MyoIIA = inhibitors of S100A4-myosin IIA peptide binding, primary screen, biochemical, fluorescence polarization, TAMRA-MyoIIA peptide; Protein S100-A4 (Homo sapiens), P26447; inhibition, % at 10.7 µM; hit rate 0.14% among 360,000; AID 652163, 2013;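 active means mean inhibition of at least 70% across replicates, with every replicate also reaching that level; inconclusive means mean inhibition reaches 70% but some replicates fall short; inactive means mean inhibition below 70%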
Target sequence (P26447 whole entry, looked up): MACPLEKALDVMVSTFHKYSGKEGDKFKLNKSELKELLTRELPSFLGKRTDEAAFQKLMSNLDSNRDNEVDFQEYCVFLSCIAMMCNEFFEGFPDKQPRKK
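Material: S100A4 monomer protein | Medium: HEPES pH 7.2 with CaCl2, KCl, NaCl, DTT, Triton | Reagent: Labelled myosin peptide probe, 5 nM | Doses: One dose per compound | Times: 5 min incubation before reading | Benchmarks: Neutral control DMSO, positive control TFP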
SIRT5 inh = SIRT5 desuccinylase inhibitors, primary screen, biochemical, fluorescence imaging, single point, set 5. NAD-dependent protein deacylase sirtuin-5, mitochondrial (Homo sapiens), Q9NXA8. Purified SirT5, succinyl-peptide AMC, trypsin-coupled fluorescence. inhibition, % at 15 µM. hit rate 1.1% among 330,000; in the data active means inhibition above about 15%; inconclusive means no clear call, values can overlap the other calls
Target sequence (Q9NXA8 whole entry, looked up): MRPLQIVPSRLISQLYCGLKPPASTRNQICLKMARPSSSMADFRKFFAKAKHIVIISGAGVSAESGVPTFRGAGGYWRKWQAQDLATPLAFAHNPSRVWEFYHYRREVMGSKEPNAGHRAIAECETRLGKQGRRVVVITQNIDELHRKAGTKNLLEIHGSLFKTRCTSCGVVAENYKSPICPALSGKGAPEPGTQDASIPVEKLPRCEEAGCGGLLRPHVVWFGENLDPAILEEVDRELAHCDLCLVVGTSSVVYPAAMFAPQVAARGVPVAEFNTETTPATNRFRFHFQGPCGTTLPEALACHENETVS
C2C12 statin = suppressors of statin myotoxicity in C2C12 myotubes, primary screen, cell-based, single point, plate reader. rescue of ATP level, % at 7.49 µM. C2C12 myotubes + simvastatin, ATP luminescence, 48 h; scaled: DMSO 0, geranylgeraniol control 100. hit rate 0.78% among 330,000;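 active means mean ATP rescue above about 67%, or every replicate alone reaching that limit, limit read from the data, passing the limit was not always enough; inconclusive means no clear call, values can overlap the other calls; inactive means mean under the limit and some replicate under it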;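 further: myotubes were challenged with 10 µM simvastatin during compound exposure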
PGC1a acetyl inh = inhibitors of PGC1a acetylation signal, primary screen, cell-based, U2OS, AlphaScreen, inhibitor mode. AlphaScreen anti-acetyl-lysine; with virally co-expressed GCN5 acetyltransferase. hit rate 0.17% among 350,000. inhibition, % at 15.6 µM. AID 651687, 2012;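 active means every replicate shows inhibition of at least 40%; inconclusive means mean inhibition at least 40% but some replicate below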;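 further: 0% = neutral control wells and 100% = positive control wells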
Numbers without * were called inactive; ? = inconclusive; / = no result given; ! = repeats disagree. This is a sample that favours compounds with a hit; in the whole collection about 2.9% have one here.

SMILES	DENV2 CPE	S100A4 MyoIIA	SIRT5 inh	C2C12 statin	PGC1a acetyl inh
Cc1ccc(S(=O)(=O)Nc2ccc3c(c2)CC(=O)N([C@H](C)CO)C[C@H](C)[C@@H](CN(C)CC2CCCCC2)O3)cc1	6	3	19*	64	-6
CN(c1ccccc1)c1ncnc2c1ncn2C	89*	8	3	1	-2
CO[C@H](CN(C)S(=O)(=O)c1cccc(Cl)c1)[C@@H](C)CN(C(=O)Nc1ccccc1F)[C@@H](C)CO	1	-3	/	8	13
CC(C)NC(=O)N[C@@H]1CC[C@@H](CCn2cc(-c3ccccc3)nn2)O[C@H]1CO	-4	15	-2	1	1
C[C@@H]1CN([C@@H](C)CO)C(=O)c2cc(NC(=O)CCCCCC(=O)Nc3ccccc3N)ccc2O[C@H]1CN(C)Cc1ccccc1	15	-49	21*	/	4
C[C@H]1CN([C@@H](C)CO)C(=O)CCCn2cc(nn2)CO[C@@H]1CN(C)C(=O)c1ccc(N2CCN(C)CC2)cc1	64*!	-1	1	-2	9
Cc1noc(C)c1NC(=O)N[C@H]1CC[C@@H](CC(=O)NCCCN(C)C)O[C@H]1CO	2	-3	16*	0	-5
COCCn1c(SCC(=O)Nc2ccc3c(c2)OCCO3)nnc1C(C)C	22*	16	0	1	/
Cn1cnc2c(N/N=C/c3cccs3)ncnc21	-1	39	15*	/	7
NC[C@H](Cc1ccccc1)NCCCCC1CCCCC1	35*	-5	/	6	5
CCOC(=O)C1CCCN(C(=O)c2cccc3ccccc23)C1 (centres undefined)	-1	1	-3	-5	4
Fc1cccc(-c2ccc(C3[C@@H]4CN(Cc5cncnc5)C[C@H]3N4)cc2)c1 (some centres undefined)	28*!	/	/	/	-14
Fc1ccccc1-c1nc(-c2ccc(-c3nn[nH]n3)cc2)no1	20*	1	-5	-18	5
COc1cccc(NC(=O)N2CC[C@@H]3[C@H]2c2cc(-c4cccc(OC)c4)ccc2N(C)[C@H]3CO)c1	68*	0	2	/	-4
C[C@H](CO)N1C[C@H](C)[C@H](CN(C)S(=O)(=O)c2cccs2)Oc2ccc(NC(=O)C3CCCCC3)cc2CC1=O	2	-27	9	-39	-6
N#C[C@H]1[C@@H](c2ccccc2C2=CCCCC2)[C@H](CO)N1S(=O)(=O)c1ccccc1	-8	2	/	/	10
Cc1ccccc1NC(=O)Nc1ccc2c(c1)C(=O)N(C)[C@H]1CC[C@H](CC(=O)NCC3CC3)O[C@@H]1CO2	?	17	-1	-5	-2
O=C(NCc1ccccc1)[C@@H]1[C@@H](CO)[C@@H]2Cn3c(cccc3=O)[C@@H]2N1C(=O)C1CC1	-3	10	1	0	8
O=C(Nn1c(C2CCC2)nc2ccccc2c1=O)C1CCC1	/	/	/	85*	-63
COc1cccc(NC(=O)N2CC(=O)N3[C@@H](CO)[C@@H](c4ccc(C#CCC5CCCC5)cc4)[C@@H]3C2)c1	1	4	17*	/	-7
CCC(C)(CC(=O)O)CC(=O)Nc1cc(C(F)(F)F)cc(C(F)(F)F)c1 (centres undefined)	-2	3	-2	-4	68*
C/C=C/c1cnc2c(c1)C(=O)N([C@@H](C)CO)C[C@H](C)[C@H](CN(C)Cc1cncnc1)O2	37*	-20	1	-2	-12
O=C1C2(CCCC13COC(c1ccc(O)cc1)OC3)COC(c1ccc(O)cc1)OC2 (centres undefined)	28*	1	-1	/	/
Cc1c(NC(=O)CSc2ccccn2)c(=O)n(-c2ccccc2)n1C	/	/	/	111*	-9
COc1ccc(/C=C(/NC(=O)c2ccc(OC)cc2)C(=O)NCCc2c[nH]c3ccccc23)cc1	/	1	-2	/	/
SMILES	DENV2 CPE	S100A4 MyoIIA	SIRT5 inh	C2C12 statin	PGC1a acetyl inh
CN(C(=O)c1ccc(NC(=O)Cc2ccc(NC(=O)C3CCN(C(=O)CCc4ccccc4)CC3)cc2)cc1)C1CCCC1	-8	-26	-1	7	/
COC(=O)C1=CN(Cc2ccc(OC)c(OC)c2)C=C(C(=O)OC)C1c1ccc(F)cc1	-2	-2	18*	9	-8
C[C@@H]1CN([C@@H](C)CO)C(=O)c2cc(NC(=O)CCC(F)(F)F)ccc2O[C@@H]1CN(C)C(=O)Nc1cccc2ccccc12	17	-9	4	6	-9
O=C(N[C@@H]1CC[C@@H](CCNS(=O)(=O)c2ccc(F)cc2)O[C@H]1CO)c1cnccn1	51*	20	-1	1	10
C[C@H]1CN([C@@H](C)CO)C(=O)Cc2cc(NC(=O)C3CCCCC3)ccc2O[C@@H]1CN(C)Cc1ccc(-c2ccccc2)cc1	?	4	-4	23	-2
C[C@H]1CN([C@@H](C)CO)C(=O)c2cc(NS(C)(=O)=O)ccc2O[C@@H]1CN(C)Cc1ccc(Oc2ccccc2)cc1	-5	5	-2	-34	9
CCCC(=O)Nc1ccc2c(c1)OC[C@H](C)N(C(=O)c1cnccn1)C[C@H](C)[C@H](OC)CN(C)C2=O	-4	3	-3	-1	4
CCC(=O)N[C@@H]1CC[C@@H](CC(=O)NCc2ccc(OC)cc2)O[C@H]1CO	-3	-3	4	-5	1
FC(F)(F)c1cccc(-c2nnc(-c3ccccc3)c(N3CCOCC3)n2)c1	/	/	/	134*	15
Cc1ccc(NC(=O)CSCC(=O)Nc2ccc(N3CCOCC3)c(Cl)c2)cc1	/	/	/	121*	-10
COc1cccc(NC(=O)Nc2ccc3c(c2)OC[C@H](C)NC[C@@H](C)[C@H](OC)CN(C)C3=O)c1	22*	-2	1	-8	-1
O=C(CSc1nnc2ccccn12)NNC(=O)c1ccc(Cl)cc1	-3	2	-3	25	3
O=C(Cn1cnc2c(NCc3ccccc3)ncnc21)NCC1CCCO1 (centres undefined)	75*	5	-2	4	-8
C/C=C/c1ccc([C@@H]2[C@H](CO)N(C(=O)Cc3ccncc3)[C@H]2CNC(C)=O)cc1	31*	/	/	1	1
CC(=O)N1[C@H](CO)[C@H](c2ccccc2)C12CN(C(=O)c1cnccn1)C2	-7	-3	-1	/	4
COc1ccc(NC(=O)[C@H](C)NC(N)=O)cc1S(=O)(=O)Nc1cc(C)ccc1Br	2	3	16*	12	-5
COc1ccc(CN(C)C[C@@H]2OCCCC[C@H](C)Oc3ccc(NC(=O)Cc4ccccc4)cc3C(=O)N([C@H](C)CO)C[C@H]2C)cc1	13	/	/	/	-3
